Source: PubChem BioAssay (several laboratories)
STAT1 act-1: increases IFN-gamma driven STAT1 reporter signal; 2.6% of 200,000 active; AID 932; NIH 3T3 STAT1-luciferase reporter, luminescence; 100% = IFN-gamma alone, no compound; activation (% of control), % at 5.5 µM;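 active = activation above the screen-wide mean activation plus 3 SD, cut at about 130% in these data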;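 also: raw ratio to IFN-gamma control signal so 100% means no change and 0% no light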
APP 5'UTR act: activates APP 5'UTR luciferase reporter; 1% of 190,000 active; SH-SY5Y APP 5'UTR luciferase reporter, luminescence; zero percent = DMSO vehicle wells; activation, % at 2 µM;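 active = activation above a set limit, based on mean plus 3 SD of controls, cut at about 140% in these data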
STAT3 inh: reduces IL-6 driven STAT3 reporter signal | 0.89% of 190,000 active | inhibition, % at 5.5 µM | U3A cells, IL-6 STAT3-luciferase reporter, luminescence; host cell line lacks STAT1;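 active = inhibition above the mean inhibition across all screened compounds plus 3 SD, cut at about 44% in these data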;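 also: 0% = DMSO only wells and 100% = 100 µM nifuroxazide control wells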
STAT1 inh: inhibitors of IFN-gamma induced STAT1 signaling; inhibition, % at 5.5 µM; AID 920; NIH 3T3 STAT1-luciferase reporter, luminescence; 0.35% of 200,000 active;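 active = inhibition above a set limit, the mean inhibition across all tested compounds plus 3 SD, cut at about 34% in these data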;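 also: 0% = IFN-gamma with DMSO and 100% = IFN-gamma with 300 µM nifuroxazide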
STAT3 act-1: STAT3 signaling activation; U3A cells, IL-6 STAT3-luciferase reporter, luminescence; 100% = signal with IL-6 EC80 alone; activation (% of control), % at 5.6 µM; 0.91% of 190,000 active;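 active = activation above the screen-wide mean of compound activation plus 3 SD, cut at about 130% in these data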;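 also: 0% = background luminescence of wells with medium and substrate only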
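Material: human STAT1-deficient U3A cells with stable STAT3-luciferase reporter / Probe or stimulus: IL-6 stimulus at 33 ng/mL final / Schedule: 1 h compound pre-exposure, 6 h IL-6 stimulation, 37 °C / Technique: luminescence / Read-out basis: percent of IL-6-only median luminescence / Control set: IL-6-only high control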
NF-kB neuron act: compounds increasing NF-kB expression in human neuronal cells; NF-kB reporter expression; hits give high values; fold change at 12.5 µM; 1.6% of 190,000 active; in the data active = fold change above about 3.3
STAT3 act-2: STAT3 activation, confirmation assay | shares compounds with STAT3 act-1 | AID 1267 | U3A STAT3-luciferase reporter, IL-6 potentiation, luminescence; U3A cells lack STAT1; 100 means same as IL-6 alone | potentiation (% of control), % at 5.7 µM | 64% of 1,200 active;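 active = percent activation of the STAT3 luciferase reporter above a set limit taken from the earlier primary screen, cut at about 130% in these data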;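 also: 0% = background signal of medium plus substrate and 100% = median of IL-6 with DMSO wells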
NFkB act STAT3ct: counter-screen for STAT3 activators: NF-kappaB activation. shares compounds with STAT3 act-1. human cells, NF-kappaB reporter activation. activation (% of control), % at 5.7 µM. 11% of 1,200 active. AID 1309; in the data active = activation above about 120%;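 also: reporter induced by TNF-alpha stimulation; 100% = median of stimulated DMSO wells and 0% = no signal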
STAT1 act-2: activates STAT1, counter-screen to STAT3 activators; activation (% of control), % at 5.7 µM; shares compounds with STAT3 act-1; 13% of 1,200 active; NIH 3T3 STAT1-luciferase reporter, IFN-gamma, luminescence; AID 1318;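 active = activation above the solvent-only control well mean plus 3 SD, set per screening run, cut at about 120% in these data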;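 also: 100% = IFN-gamma with DMSO median signal so 100% means no change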
Numbers without * were called inactive; · = no result shown. A selection: hits, their analogues and other compounds. The true share with any hit is near 5.1%.

SMILES | STAT1 act-1 | APP 5'UTR act | STAT3 inh | STAT1 inh | STAT3 act-1 | NF-kB neuron act | STAT3 act-2 | NFkB act STAT3ct | STAT1 act-2
COc1ccc(C(=O)COc2ccc(F)cc2)c(O)c1 | · | 39.7 | · | · | · | · | · | · | ·
O=C(OCc1nc2ccccc2s1)C1CCN(S(=O)(=O)c2cccs2)CC1 | 125.1 | 29.4 | -45.8 | -27.0 | 143.7* | 0.95 | 139.7* | 123.3* | 131.4*
CCC(C)(C)n1nnnc1CN1CCc2ccccc21 | 100.4 | -3.0 | -53.3 | -4.1 | 144.7* | 1.17 | 126.2 | 105.3 | 103.3
Cc1ccc(C(=O)c2cc([N+](=O)[O-])ccc2N2CCCCC2)c(C)c1 | 99.9 | -96.2 | -38.9 | 0.1 | 137.4* | 3.89* | 115.8 | 152.2* | 107.7
COc1ccc(C)cc1-n1nnnc1SCc1nc2ccccc2s1 | 117.8 | 73.3 | -46.6 | -19.4 | 146.9* | 0.69 | 144.4* | 119.2 | 127.7*
Cc1c(C(=O)OCC(=O)Nc2ccc(C(N)=O)cc2)cccc1[N+](=O)[O-] | 98.0 | 0.3 | 23.8 | 0.7 | 84.9 | 1.13 | · | · | ·
CC(=O)Nc1ccccc1-c1nn[nH]n1 | 91.8 | -40.4 | -55.8 | 9.0 | 150.8* | 1.04 | 141.8* | 111.3 | 100.2
O=S(=O)(c1ccc(NC(=S)NN=C2CCCCC2)cc1)N1CCOCC1 | 100.4 | 13.3 | 1.8 | -1.1 | 100.5 | 1.03 | · | · | ·
COc1cc(C2C(C#N)=C(N)Oc3cc4c(cc32)OCO4)cc(OC)c1OC (stereo not drawn) | 89.7 | -93.4 | -45.9 | 10.7 | 146.9* | 2.99 | 118.4 | 162.1* | 107.4
Cc1[nH]c2ccccc2c1C(=O)C(=O)NCCOc1ccccc1 | 93.5 | -9.7 | 12.5 | 5.3 | 91.3 | 1.66 | · | · | ·
CC(C)CNc1c(N)c(=O)oc2ccccc12 | 98.5 | -6.1 | -5.0 | 1.7 | 101.6 | 0.75 | · | · | ·
Cc1nn(-c2ccccc2)c(OC(=O)c2cccs2)c1S(=O)(=O)c1ccc([N+](=O)[O-])cc1 | 105.9 | 5.7 | -12.5 | -3.9 | 110.5 | 1.01 | · | · | ·
Cc1nonc1C1CCCN1C(=O)c1cc(COc2ccc(F)cc2Cl)on1 (stereo not drawn) | 110.9 | 5.6 | 20.8 | -11.7 | 86.5 | 1.68 | · | · | ·
COc1ccc(Cl)cc1NC(=O)Nc1ccc(Br)cn1 | 92.1 | -7.6 | -72.0 | 7.2 | 159.5* | 1.04 | 143.7* | 101.2 | 89.9
CCOc1ccccc1NC(=O)c1nc(-c2ccccc2)oc1C | 107.3 | 18.0 | -35.2 | -10.1 | 141.5* | 1.36 | 122.8 | 104.2 | 104.5
Cc1cc2c(cc1C)CSC(c1ccc3ccccc3c1O)SC2 | 101.4 | 10.0 | -60.7 | -2.0 | 152.1* | 1.17 | 128.2 | 96.1 | 96.8
CCOc1ccc(N2CCc3c(C)nc(SC)nc32)cc1 | 103.1 | 5.5 | 17.4 | -5.3 | 88.4 | 1.19 | · | · | ·
Cn1c(/N=C/c2cccs2)nc2ccccc21 | 98.8 | -1.5 | -54.6 | 1.3 | 146.7* | 0.59 | 122.5 | 97.6 | 93.9
CCN(CC)S(=O)(=O)c1cc(NC(=O)C(C)N2CCc3ccccc32)ccc1C (stereo not drawn) | 91.5 | -6.8 | -40.6 | 7.8 | 142.0* | 0.97 | 141.2* | 106.7 | 105.2
O=C(Nc1nc(-c2ccccn2)cs1)c1ccc(Cl)s1 | 101.3 | -77.2 | -9.7 | -0.4 | 108.1 | 2.02 | · | · | ·
COc1ccccc1OC(C)C(=O)Nc1nc(-c2ccc(S(=O)(=O)N3CCOCC3)cc2)cs1 (stereo not drawn) | 95.1 | -10.4 | -6.4 | 5.5 | 107.5 | 0.87 | · | · | ·
CCOC(=O)CC(=O)Nc1nc2ccccc2s1 | 113.8 | 0.0 | 3.2 | -15.1 | 103.5 | 1.27 | · | · | ·
C[N+](C)(C)CCCNC(=O)c1ccc(/C=N/O)nc1 | 101.7 | 20.2 | 12.3 | -2.6 | 99.3 | 1.22 | · | · | ·
S=C(N/N=C1\CCc2ccccc21)NC1CCCCC1 | 117.6 | 63.5 | -41.7 | -19.7 | 136.6* | 1.19 | 164.1* | 135.1* | 122.1*
